From ChEMBL document CHEMBL3297713, “Discovery, optimization, and biological evaluation of 5-(2-(trifluoromethyl)phenyl)indazoles as a novel class of transient receptor potential A1 (TRPA1) antagonists” (J Med Chem, 2014)
The source made the active and inactive calls.

How the values were obtained:
[1] = target: Transient receptor potential cation channel subfamily A member 1 (Homo sapiens, UniProt O75762); experiment: Antagonist activity at human TRPA1 expressed in CHO-TREX cells assessed as inhibition of cinnamaldehyde-induced calcium flux incubated 10 mins prior to cinnamaldehyde addition by FLIPR assay relative to control; type: cell-based
In short: (§1)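 TRPA1-expressing CHO-TREX cells, channel expression induced with tetracycline (0.5 µg/mL human, 1 µg/mL mouse or rat). Cells loaded with Fluo4-AM for 90 min at room temperature, washed, then test agent added in HBSS/20 mM HEPES/2.5 mM probenecid/0.1% BSA. Agonist added 10 min later at EC80: human cinnamaldehyde 30 µM, AITC 2.5 µM, dibenzoxazepine-carboxamide 5 nM; rat and mouse cinnamaldehyde 40 µM. FLIPR calcium flux; mean of triplicates fitted to sigmoidal dose-response curves.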

[2] = target: Transient receptor potential cation channel subfamily A member 1 (Rattus norvegicus) (UniProt Q6RI86); experiment: (§2) Antagonist activity at rat TRPA1 expressed in CHO-TREX cells assessed as inhibition of cinnamaldehyde-induced calcium flux incubated 10 mins prior to cinnamaldehyde addition by FLIPR assay relative to control; type: cell-based; set-up: concentration or dose not given beside the values; in short: as §1
[3] = target: Transient receptor potential cation channel subfamily A member 1 (Rattus norvegicus, UniProt Q6RI86); experiment: as §2; type: cell-based; in short: as §1
[4] = target: Transient receptor potential cation channel subfamily A member 1 (Mus musculus) (UniProt Q8BLA8); experiment: (§3) Antagonist activity at mouse TRPA1 expressed in CHO-TREX cells assessed as inhibition of cinnamaldehyde-induced calcium flux incubated 10 mins prior to cinnamaldehyde addition by FLIPR assay relative to control; type: cell-based; set-up: concentration or dose not given beside the values; in short: as §1
[5] = target: Transient receptor potential cation channel subfamily A member 1 (Mus musculus, UniProt Q8BLA8); experiment: as §3; type: cell-based; in short: as §1
CHO-K1 [6] = experiment: Selectivity ratio of IC50 for human TRPV3 expressed in CHOK1 cells to IC50 for human TRPA1 expressed in CHO-TREX cells; type: cell-based
In short: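 Calcium influx was measured by FLIPR in Fluo4-AM-loaded cells: hTRPV3 CHO-K1 challenged with 40 µM 2-APB, and hTRPA1 CHO-TREX (0.5 µg/mL tetracycline) challenged with 30 µM cinnamaldehyde, 2.5 µM AITC or 5 nM dibenzoxazepine carboxamide, all at EC80. Compounds were added 10 min ahead of agonist in HEPES-buffered HBSS with probenecid. Sigmoidal curves were fitted to triplicate means.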

CHO-K1 [7] = experiment: Selectivity ratio of IC50 for human TRPM8 expressed in CHOK1 cells to IC50 for human TRPA1 expressed in CHO-TREX cells; type: cell-based
In short: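 FLIPR calcium-flux antagonist assays with Fluo4-AM loading (90 min, room temperature) in HBSS/20 mM HEPES/2.5 mM probenecid/0.1% BSA. Compound added 10 min before agonist at EC80: 40 µM menthol for CHO-K1 hTRPM8; for tetracycline-induced (0.5 µg/mL) CHO-TREX hTRPA1, 30 µM cinnamaldehyde, 2.5 µM AITC or 5 nM dibenzoxazepine carboxamide. Response is maximum minus minimum. IC50s come from sigmoidal fits of triplicate means.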

[8] = Volume of distribution at steady state in Wistar rat at 5 mg/kg, iv; type: ADME, organism-based; set-up: dose 5 mg/kg, route intravenous; conditions: in vivo, read-out: Vdss
In short: (§4)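 Wistar rats given 5 mg/kg i.v. at 2.5 mg/mL in 10% EtOH/30% PEG300/60% solutol.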

[9] = Half life in Wistar rat at 5 mg/kg, iv; type: ADME, organism-based; set-up: dose 5 mg/kg, route intravenous; conditions: in vivo; in short: as §4
[10] = AUC in Wistar rat at 10 mg/kg, po; type: ADME, organism-based; set-up: dose 10 mg/kg, route oral; conditions: plasma
In short: (§5)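 Male Wistar rats dosed orally at 10 mg/kg as a suspension in 0.5% methylcellulose/0.5% Tween80.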

[11] = Cmax in Wistar rat at 10 mg/kg, po; type: ADME, organism-based; set-up: dose 10 mg/kg, route oral; conditions: in vivo; in short: as §5
[12] = Tmax in Wistar rat at 10 mg/kg, po; type: ADME, organism-based; set-up: dose 10 mg/kg, route oral; conditions: in vivo; in short: as §5
Rattus norvegicus = experiment: Reversal of FCA-induced mechanical hyperalgesia in Wistar rat at 10 mg/kg, po after 1 to 3 hrs; type: functional
In short: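 Paw withdrawal thresholds taken in both hind paws before and 72 h after intraplantar complete Freund's adjuvant in one paw. Oral vehicle (0.5% methylcellulose/0.5% Tween 80) or 3, 10 or 30 mg/kg given, with thresholds read at 1, 3 and 6 h. % reversal = (postdose − predose)/(naive − predose) × 100. D50 is the dose calculated to give 50% reversal.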

Mus musculus = experiment: Reversal of mustard oil-induced allodynia in C57Bl6 mouse at 10 mg/kg, po administered 48 hrs post mustard oil challenge measured after 1 hr; type: functional, organism-based; set-up: dose 10 mg/kg
In short: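 Male C57Bl6 mice (20-25 g) under isoflurane received intracolonic mustard oil (0.25% in 70% ethanol). Oral vehicle or 3, 10 or 30 mg/kg given 48 h later. Abdominal von Frey filaments (0.02–15 g, ascending, up to 6 s) applied 1 h after dosing; the lowest force giving retraction, jumping, licking or scratching was taken as the threshold.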

[13] = Volume of distribution at steady state in Balb/C mouse at 5 mg/kg, iv; type: ADME, organism-based; set-up: dose 5 mg/kg, route intravenous; conditions: in vivo, read-out: Vdss
In short: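 Balb/C mice given 5 mg/kg i.v. at 2.5 mg/mL in 10% EtOH/30% PEG300/60% solutol.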

[14] = AUC in Balb/C mouse at 20 mg/kg, po; type: ADME, organism-based; set-up: dose 20 mg/kg, route oral; conditions: plasma
In short: (§6)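 Balb/C mice dosed by oral gavage at 20 mg/kg as a suspension in 0.5% methylcellulose/0.5% Tween80.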

[15] = Cmax in Balb/C mouse at 20 mg/kg, po; type: ADME, organism-based; set-up: dose 20 mg/kg, route oral; conditions: in vivo; in short: as §6
[16] = Tmax in Balb/C mouse at 20 mg/kg, po; type: ADME, organism-based; set-up: dose 20 mg/kg, route oral; conditions: in vivo; in short: as §6
[17] = Oral bioavailability in Balb/C mouse at 20 mg/kg; type: ADME, organism-based; conditions: in vivo; in short: as §6

Transient receptor potential cation channel subfamily A member 1 (Homo sapiens, UniProt O75762), sequence (O75762 whole entry): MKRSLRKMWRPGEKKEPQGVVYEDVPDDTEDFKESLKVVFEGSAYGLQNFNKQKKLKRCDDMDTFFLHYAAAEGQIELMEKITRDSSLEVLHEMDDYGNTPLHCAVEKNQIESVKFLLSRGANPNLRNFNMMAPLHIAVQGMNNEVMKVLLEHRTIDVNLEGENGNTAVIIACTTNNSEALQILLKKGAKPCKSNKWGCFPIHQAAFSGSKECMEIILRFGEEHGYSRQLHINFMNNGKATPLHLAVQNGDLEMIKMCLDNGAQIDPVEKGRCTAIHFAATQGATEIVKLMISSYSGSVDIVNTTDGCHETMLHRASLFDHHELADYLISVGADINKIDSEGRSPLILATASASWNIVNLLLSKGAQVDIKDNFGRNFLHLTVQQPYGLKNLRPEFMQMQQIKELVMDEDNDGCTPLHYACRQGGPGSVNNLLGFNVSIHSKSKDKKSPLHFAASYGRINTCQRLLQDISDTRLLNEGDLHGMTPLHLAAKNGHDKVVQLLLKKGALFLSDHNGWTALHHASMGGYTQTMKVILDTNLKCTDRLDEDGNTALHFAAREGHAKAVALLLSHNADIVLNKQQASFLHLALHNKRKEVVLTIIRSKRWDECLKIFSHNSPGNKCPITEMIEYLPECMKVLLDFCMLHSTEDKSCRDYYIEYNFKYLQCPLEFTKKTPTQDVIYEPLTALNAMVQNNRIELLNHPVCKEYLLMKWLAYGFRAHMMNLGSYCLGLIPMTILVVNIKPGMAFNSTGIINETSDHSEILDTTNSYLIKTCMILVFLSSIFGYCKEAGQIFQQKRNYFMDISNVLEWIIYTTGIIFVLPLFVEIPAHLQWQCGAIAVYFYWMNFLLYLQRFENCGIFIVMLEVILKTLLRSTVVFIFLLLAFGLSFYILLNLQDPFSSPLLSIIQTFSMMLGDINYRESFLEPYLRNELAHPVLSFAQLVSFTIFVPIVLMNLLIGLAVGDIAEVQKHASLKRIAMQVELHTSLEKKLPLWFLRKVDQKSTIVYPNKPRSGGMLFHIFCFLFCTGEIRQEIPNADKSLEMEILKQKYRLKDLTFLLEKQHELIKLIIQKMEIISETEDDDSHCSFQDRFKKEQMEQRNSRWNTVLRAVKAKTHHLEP
Transient receptor potential cation channel subfamily A member 1 (Rattus norvegicus), sequence (Q6RI86 whole entry): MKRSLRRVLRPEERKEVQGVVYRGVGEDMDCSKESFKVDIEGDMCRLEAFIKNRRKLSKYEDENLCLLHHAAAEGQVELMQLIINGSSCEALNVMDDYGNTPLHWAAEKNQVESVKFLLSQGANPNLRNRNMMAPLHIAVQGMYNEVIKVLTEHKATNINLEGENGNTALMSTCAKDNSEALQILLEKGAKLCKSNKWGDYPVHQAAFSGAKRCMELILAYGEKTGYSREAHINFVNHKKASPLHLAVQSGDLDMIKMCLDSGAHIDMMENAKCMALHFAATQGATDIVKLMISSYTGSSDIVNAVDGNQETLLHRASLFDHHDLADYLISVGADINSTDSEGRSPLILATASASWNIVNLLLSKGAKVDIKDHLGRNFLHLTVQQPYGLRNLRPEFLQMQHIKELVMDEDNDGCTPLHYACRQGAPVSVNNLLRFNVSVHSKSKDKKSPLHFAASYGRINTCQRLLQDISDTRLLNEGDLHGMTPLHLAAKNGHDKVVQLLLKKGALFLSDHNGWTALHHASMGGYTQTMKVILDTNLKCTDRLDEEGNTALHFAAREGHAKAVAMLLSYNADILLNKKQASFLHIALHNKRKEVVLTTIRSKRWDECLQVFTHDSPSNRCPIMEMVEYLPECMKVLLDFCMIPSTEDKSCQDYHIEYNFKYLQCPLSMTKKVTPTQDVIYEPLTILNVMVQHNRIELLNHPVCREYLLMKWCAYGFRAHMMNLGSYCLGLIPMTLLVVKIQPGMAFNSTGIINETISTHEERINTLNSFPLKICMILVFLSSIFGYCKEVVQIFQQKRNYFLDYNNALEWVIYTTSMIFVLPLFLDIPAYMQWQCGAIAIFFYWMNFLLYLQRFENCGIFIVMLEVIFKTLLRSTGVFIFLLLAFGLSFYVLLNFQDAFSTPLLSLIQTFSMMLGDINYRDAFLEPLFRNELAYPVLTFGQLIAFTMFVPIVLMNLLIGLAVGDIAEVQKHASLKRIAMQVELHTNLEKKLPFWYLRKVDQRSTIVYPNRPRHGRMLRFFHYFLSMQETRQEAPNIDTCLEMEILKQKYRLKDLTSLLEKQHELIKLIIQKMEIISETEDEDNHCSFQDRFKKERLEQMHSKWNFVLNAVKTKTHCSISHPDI
Transient receptor potential cation channel subfamily A member 1 (Rattus norvegicus, UniProt Q6RI86), sequence (Q6RI86 whole entry): as above
Transient receptor potential cation channel subfamily A member 1 (Mus musculus), sequence (Q8BLA8 whole entry): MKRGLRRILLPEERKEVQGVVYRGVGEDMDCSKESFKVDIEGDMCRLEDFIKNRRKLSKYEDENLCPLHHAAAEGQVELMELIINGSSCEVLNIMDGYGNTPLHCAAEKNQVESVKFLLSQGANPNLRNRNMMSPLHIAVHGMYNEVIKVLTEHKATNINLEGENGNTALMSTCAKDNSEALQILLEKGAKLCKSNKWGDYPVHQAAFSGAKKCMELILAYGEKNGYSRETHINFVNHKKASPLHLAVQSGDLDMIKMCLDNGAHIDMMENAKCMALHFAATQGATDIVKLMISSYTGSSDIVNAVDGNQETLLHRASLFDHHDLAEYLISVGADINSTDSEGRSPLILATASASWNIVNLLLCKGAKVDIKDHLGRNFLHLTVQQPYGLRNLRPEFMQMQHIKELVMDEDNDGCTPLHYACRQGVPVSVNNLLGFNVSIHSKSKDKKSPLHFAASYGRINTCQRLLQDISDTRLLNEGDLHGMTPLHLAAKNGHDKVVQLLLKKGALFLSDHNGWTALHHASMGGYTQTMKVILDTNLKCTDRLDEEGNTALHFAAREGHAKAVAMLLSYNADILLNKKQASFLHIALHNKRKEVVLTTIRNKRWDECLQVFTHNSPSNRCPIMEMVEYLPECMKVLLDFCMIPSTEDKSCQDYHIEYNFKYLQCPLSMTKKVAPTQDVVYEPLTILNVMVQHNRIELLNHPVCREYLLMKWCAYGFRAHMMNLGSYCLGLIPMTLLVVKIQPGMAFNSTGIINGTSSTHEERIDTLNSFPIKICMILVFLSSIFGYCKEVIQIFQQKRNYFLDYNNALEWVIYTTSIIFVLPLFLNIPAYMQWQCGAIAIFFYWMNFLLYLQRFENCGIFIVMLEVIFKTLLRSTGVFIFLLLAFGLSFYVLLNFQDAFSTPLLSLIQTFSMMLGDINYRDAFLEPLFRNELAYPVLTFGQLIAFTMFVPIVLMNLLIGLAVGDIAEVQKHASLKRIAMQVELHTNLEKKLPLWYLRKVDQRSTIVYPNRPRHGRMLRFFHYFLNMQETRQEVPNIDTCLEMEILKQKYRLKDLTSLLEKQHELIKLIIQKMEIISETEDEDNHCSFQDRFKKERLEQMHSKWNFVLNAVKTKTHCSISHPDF
Transient receptor potential cation channel subfamily A member 1 (Mus musculus, UniProt Q8BLA8), sequence (Q8BLA8 whole entry): as above

- IC50 [1]: 15 nM
- inhibition [1]: 99%
- inhibition [2]: 99%
- IC50 [3]: 89 nM
- inhibition [4]: 100%
- IC50 [5]: 53 nM
- Vd [8]: 2.39 L/kg
- half-life [9]: 258 min
- AUC [10]: 9.31 µM·h
- Cmax [11]: 3530 nM
- Tmax [12]: 30 min
- Vd [13]: 4.07 L/kg
- AUC [14]: 5.59 µM·h
- Cmax [15]: 1270 nM
- Tmax [16]: 30 min
- bioavailability [17]: 17%
Compound: Cc1cc2[nH]ncc2cc1-c1ccccc1C(F)(F)F
- Ratio IC50 (CHO-K1 [6]): > 100
- Ratio IC50 (CHO-K1 [7]): > 100
- Activity (Rattus norvegicus): 58.6%
- Activity (Mus musculus): Active
